Assay results from ChEMBL document CHEMBL2150970, “Synthesis, anticancer activities and molecular modeling studies of novel indole retinoid derivatives” (Eur J Med Chem, 2012).
The source made the active and inactive calls. The rule behind the calls is not given here.

Experiments:
Huh-7 = experiment: Cytotoxicity against human HuH7 cells after 3 days by SRB assay; type: functional, cell-based
How it was run: (§1)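 Human cancer cells grown in DMEM with 10% FCS and penicillin/streptomycin (CAMA-1 medium also had 1% sodium pyruvate), at 37 °C, 5% CO2. Seeded at 10⁴ cells/well, dosed 24 h later, and exposed 3 days. Fixed with ice-cold 10% TCA for 60 min, stained 10 min with 0.4% SRB at room temperature, washed with 1% acetic acid, dye dissolved in 10 mM Tris base, A515 read. Triplicate runs with matched DMSO controls; IC50 determined.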

CAMA-1 = experiment: Cytotoxicity against human CAMA1 cells after 3 days by SRB assay; type: functional, cell-based; conditions: CAMA-1, 72 h; how it was run: as §1
T47D [1] = experiment: Cytotoxicity against human T47D cells after 3 days by SRB assay; type: functional, cell-based; how it was run: as §1
HCT-116 = experiment: Cytotoxicity against human HCT116 cells after 3 days by SRB assay; type: functional, cell-based; how it was run: as §1
MCF7 [2] = experiment: Cytotoxicity against human MCF7 cells after 3 days by SRB assay; type: functional, cell-based; conditions: MCF7, 72 h
How it was run: (§2)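 Cells at 10⁴/well were treated 24 h after seeding and exposed for three days. They were then fixed in ice-cold 10% TCA for 60 min at 4 °C, stained with 0.4% SRB for 10 min at room temperature, washed with 1% acetic acid and solubilised in 10 mM Tris base. Absorbance was read at 515 nm. IC₅₀ was determined in triplicate with DMSO vehicle controls.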

BT-474 = experiment: Cytotoxicity against human BT474 cells after 3 days by SRB assay; type: functional, cell-based; conditions: BT-474, 72 h; how it was run: as §2
MDA-MB-453 [3] = experiment: Cytotoxicity against human MDA-MB-453 cells after 3 days by SRB assay; type: functional, cell-based; conditions: MDA-MB-453, 72 h; how it was run: as §2
BT-20 = experiment: Cytotoxicity against human BT20 cells after 3 days by SRB assay; type: functional, cell-based; conditions: BT-20, 72 h; how it was run: as §2
SK-BR-3 = experiment: Cytotoxicity against human SKBR3 cells after 3 days by SRB assay; type: functional, cell-based; conditions: SK-BR-3, 72 h; how it was run: as §2
MDA-MB-361 [4] = experiment: Cytotoxicity against human MDA-MB-361 cells after 3 days by SRB assay; type: functional, cell-based; conditions: MDA-MB-361, 72 h; how it was run: as §2
MDA-MB-157 [5] = experiment: Cytotoxicity against human MDA-MB-157 cells after 3 days by SRB assay; type: functional, cell-based; conditions: MDA-MB-157, 72 h; how it was run: as §2
MDA-MB-231 [6] = experiment: Cytotoxicity against human MDA-MB-231 cells after 3 days by SRB assay; type: functional, cell-based; conditions: MDA-MB-231, 72 h; how it was run: as §2
ZR-75-1 = experiment: Cytotoxicity against human ZR-75-1 cells after 3 days by SRB assay; type: functional, cell-based; conditions: ZR-75-1, 72 h; how it was run: as §2
MCF-12A [7] = experiment: Cytotoxicity against human MCF12A cells after 3 days by SRB assay; type: cell-based; conditions: 72 h; how it was run: as §2
MCF-12A [8] = experiment: Ratio of IC50 for human MCF12A cells to IC50 for human CAMA1 cells
How it was run: (§3)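 Each IC50 came from the SRB assay after 3 days' exposure: 10⁴ cells/well, TCA fixation, 0.4% SRB, Tris solubilization, A515, triplicates, DMSO control. Ratio is immortalized normal breast MCF-12A IC50 over the breast cancer line's IC50. Media carried 10% FCS plus antibiotics: DMEM for most lines, DMEM with sodium pyruvate for CAMA-1/MDA-MB-157, glucose-rich RPMI for ZR-75-1, McCoy for SK-BR-3.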

T47D [9] = experiment: Ratio of IC50 for human MCF12A cells to IC50 for human T47D cells; how it was run: as §3
MCF7 [10] = experiment: Ratio of IC50 for human MCF12A cells to IC50 for human MCF7 cells; how it was run: as §3
MDA-MB-453 [11] = experiment: Ratio of IC50 for human MCF12A cells to IC50 for human MDA-MB-453 cells; how it was run: as §3
MCF-12A [12] = experiment: Ratio of IC50 for human MCF12A cells to IC50 for human BT20 cells; how it was run: as §3
MDA-MB-361 [13] = experiment: Ratio of IC50 for human MCF12A cells to IC50 for human MDA-MB-361 cells; how it was run: as §3
MDA-MB-157 [14] = experiment: Ratio of IC50 for human MCF12A cells to IC50 for human MDA-MB-157 cells; how it was run: as §3
T47D [15] = experiment: Induction of apoptosis in ER-positive human T47D cells assessed as apoptotic cells at IC50 concentration after 3 days by Hoechst staining based fluorescent microscopy; type: functional, cell-based
MDA-MB-231 [16] = experiment: Induction of apoptosis in ER-negative human MDA-MB-231 cells assessed as apoptotic cells at 1.83 uM after 3 days by Hoechst staining based fluorescent microscopy; type: functional, cell-based
MDA-MB-231 [17] = experiment: Induction of apoptosis in ER-negative human MDA-MB-231 cells assessed as apoptotic cells at 1.8 uM measured on day 2 by Annexin-V-FITC/propidium iodide staining based FACS flow cytometry; type: functional
How it was run: (§4)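 Cells seeded at 5×10⁵ per plate (37 °C, 5% CO2) and treated the following day at two concentrations. On days 2 and 4 after treatment, 1×10⁶ cells were stained with a FITC Annexin V/propidium iodide kit, kept on ice in the dark, and analysed at once on a FACSCalibur. Mean percentage of Annexin V+/PI+ cells is reported. Controls: matched DMSO, plus camptothecin and 1% v/v H2O2 as positive controls.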

MDA-MB-231 [18] = experiment: Induction of apoptosis in ER-negative human MDA-MB-231 cells assessed as apoptotic cells at 1.8 uM measured on day 4 by Annexin-V-FITC/propidium iodide staining based FACS flow cytometry; type: functional; how it was run: as §4
MDA-MB-231 [19] = experiment: Induction of apoptosis in ER-negative human MDA-MB-231 cells assessed as apoptotic cells at 3.6 uM measured on day 2 by Annexin-V-FITC/propidium iodide staining based FACS flow cytometry; type: functional; how it was run: as §4
MDA-MB-231 [20] = experiment: Induction of apoptosis in ER-negative human MDA-MB-231 cells assessed as apoptotic cells at 3.6 uM measured on day 4 by Annexin-V-FITC/propidium iodide staining based FACS flow cytometry; type: functional; how it was run: as §4
[21] = Homo sapiens, Huh-7, 72 h, read-out: IC50
[22] = Homo sapiens, T47D, 72 h, read-out: IC50
[23] = Homo sapiens, HCT-116, 72 h, read-out: IC50

With `CC1(C)CCC(C)(C)c2cc(C(=O)/C=C/c3c[nH]c4ccccc34)ccc21` the IC50 (Huh-7; [21]) was < 0.01 µM, the IC50 (CAMA-1) was < 0.01 µM and the IC50 (T47D [1]; [22]) was 0.1 µM. It also gave an IC50 (HCT-116; [23]) of 0.02 µM, an IC50 (MCF7 [2]) of 1.71 µM and an IC50 (BT-474) of 1.91 µM. The IC50 (MDA-MB-453 [3]) was < 0.01 µM, the IC50 (BT-20) was 1.31 µM and the IC50 (SK-BR-3) was 1.29 µM. It also gave an IC50 (MDA-MB-361 [4]) of 0.06 µM, an IC50 (MDA-MB-157 [5]) of 1.46 µM and an IC50 (MDA-MB-231 [6]) of 1.83 µM. For the same compound, the IC50 (ZR-75-1) was 3.88 µM, the IC50 (MCF-12A [7]) was 3.92 µM and the Ratio IC50 (MCF-12A [8]) was > 392. The Ratio IC50 (T47D [9]) was 3.38, the Ratio IC50 (MCF7 [10]) was 2.29 and the Ratio IC50 (MDA-MB-453 [11]) was > 392. It also gave a Ratio IC50 (MCF-12A [12]) of 2.99, a Ratio IC50 (MDA-MB-361 [13]) of 65.3 and a Ratio IC50 (MDA-MB-157 [14]) of 2.68. For the same compound, the Activity (T47D [15]) was “Active”, the Activity (MDA-MB-231 [16]) was “Active” and the Activity (MDA-MB-231 [17]) was 7.1%. It also gave an Activity (MDA-MB-231 [18]) of 10.53%, an Activity (MDA-MB-231 [19]) of 6.83% and an Activity (MDA-MB-231 [20]) of 15.62%.
In the case of `CC1(C)CCC(C)(C)c2cc(C(=O)/C=C/c3c[nH]c4ccc(Cl)cc34)ccc21`, the IC50 (Huh-7; [21]) is reported as 15.4 µM, the IC50 (T47D [1]; [22]) is reported as 13.1 µM and the IC50 (HCT-116; [23]) is reported as 10.7 µM.
`COc1ccc2[nH]cc(/C=C/C(=O)c3ccc4c(c3)C(C)(C)CCC4(C)C)c2c1` gave an IC50 (Huh-7; [21]) of 15.5 µM, an IC50 (T47D [1]; [22]) of 11.4 µM and an IC50 (HCT-116; [23]) of 13.9 µM.
In the case of `CC1(C)CCC(C)(C)c2cc(C(=O)/C=C/c3c[nH]c4ccc(C(=O)O)cc34)ccc21`, the IC50 (Huh-7; huh-7) is reported as “Not Active”, the IC50 (T47D [1]; t47d) is reported as “Not Active” and the IC50 (HCT-116; hct-116) is reported as “Not Active”.
With `CC1(C)CCC(C)(C)c2cc(C(=O)/C=C/c3c[nH]c4ccc(Br)cc34)ccc21` the IC50 (Huh-7; [21]) was 14 µM, the IC50 (T47D [1]; [22]) was 11.5 µM and the IC50 (HCT-116; [23]) was 10.8 µM.
In the case of `CC[C@@]1(O)C(=O)OCc2c1cc1n(c2=O)Cc2cc3ccccc3nc2-1` [CAMPTOTHECIN], the IC50 (Huh-7; [21]) is reported as 0.06 µM, the IC50 (T47D [1]; [22]) is reported as < 0.01 µM and the IC50 (HCT-116; [23]) is reported as < 0.01 µM. For the same compound, the IC50 (MCF7 [2]) was < 0.01 µM, the IC50 (BT-474) was 12.8 µM and the IC50 (MDA-MB-453 [3]) was < 0.01 µM. For the same compound, the IC50 (BT-20) was < 0.01 µM, the IC50 (SK-BR-3) was < 0.01 µM and the IC50 (MDA-MB-361 [4]) was 0.17 µM. For the same compound, the IC50 (MDA-MB-157 [5]) was 0.02 µM, the IC50 (MDA-MB-231 [6]) was < 0.01 µM and the IC50 (ZR-75-1) was < 0.01 µM. For the same compound, the IC50 (MCF-12A [7]) was < 0.01 µM.
